MC4R ag barr: agonists of human melanocortin 4 receptor (MC4R) beta-arrestin; P32245; U2OS MC4R beta-arrestin complementation, luminescence; percent of melanotan II response, DMSO zero; activation, % at 8.9 µM; 0.98% of 360,000 active; AID 540308;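 active = activation above a per-plate cutoff, the mean activation of sample wells on that plate plus 3 SD, cut at about 8% in these data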
Target sequence (P32245 whole entry, looked up): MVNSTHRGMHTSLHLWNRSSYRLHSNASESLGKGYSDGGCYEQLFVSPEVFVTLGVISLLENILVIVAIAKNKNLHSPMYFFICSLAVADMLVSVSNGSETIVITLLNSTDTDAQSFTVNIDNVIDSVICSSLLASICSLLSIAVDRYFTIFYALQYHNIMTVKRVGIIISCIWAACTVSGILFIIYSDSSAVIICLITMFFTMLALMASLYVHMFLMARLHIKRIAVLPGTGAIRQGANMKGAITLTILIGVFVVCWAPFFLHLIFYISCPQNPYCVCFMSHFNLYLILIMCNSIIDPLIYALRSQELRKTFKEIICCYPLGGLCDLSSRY
MC4R antagonist: antagonists of human melanocortin 4 receptor (MC4R); P32245; MC4R-expressing cells, MTII-stimulated cAMP, LANCE TR-FRET; inhibition, % at 6.5 µM; 0.48% of 360,000 active; AID 540295;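 active = inhibition above its plate's cutoff, the mean of tested wells on that plate plus 3 SD, cut at about 29% in these data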;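 also: 0% = Melanotan II alone and 100% = Melanotan II plus saturating MCL0020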
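System: U2OS-MC4R stable cell line; Technique: Eu-cAMP/anti-cAMP TR-FRET, emission 671 nm; Repeats: single well per compound; Also added: Melanotan II; Dosing: one concentration, 6.5 µM nominal; Schedule: 30-min compound, 1-h challenge, 1-h detection, room temperature.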
TLR9-MyD88 inh: inhibitors of human TLR9-MyD88 binding | Q9NR96+Q99836 | inhibition, % at 4.98 µM | 0.21% of 340,000 active | CHO BLA complementation TLR9-MyD88, CCF4 FRET ratio;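 active = inhibition above the mean over all tested compounds plus 3 SD, cut at about 21% in these data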;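 also: 0% = DMSO only wells and 100% = clavulanate BLA inhibitor control wells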
TLR4 MyD88 comp: inhibitors of human TLR4-MyD88 binding; 0.18% of 200,000 active; HeLa CL3-4 TLR4/MyD88 BLA complementation, FRET ratio; inhibition, % at 8.4 µM; O00206+Q99836; in the data active = inhibition above about 25%;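 also: 0% = vehicle and 100% = reference inhibitor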
NOD2 RIPK2 PPI: inhibitors of human NOD2-RIPK2 interaction; O43353; CHO BLA complementation NOD2-RIPK2, CCF4 ratio; inhibition, % at 4.98 µM; 0.38% of 360,000 active; AID 624267; in the data active = inhibition above about 21%;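 also: 0% = vehicle only and 100% = reference blocker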
TLR9-MyD88 conf: confirmation of human TLR9-MyD88 binding inhibitors. shares compounds with TLR9-MyD88 inh. CHO TLR9/MyD88 BLA complementation, CCF4 FRET ratio. inhibition, % at 4.98 µM. 51% of 680 active;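 active = mean inhibition across three repeats above about 21% taken from the earlier screen, limit read from the data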;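 also: blue over green emission ratio reports constitutive TLR9 MyD88 association via BLA complementation; 0% = DMSO vehicle wells and 100% = clavulanate BLA inhibitor wells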
BLA counter-1: counter-screen for TLR9-MyD88 inhibitors: non-selective beta-lactamase inhibitors. shares compounds with TLR9-MyD88 inh. CHO-BLA cells, CCF4 FRET ratio, BLA reporter. inhibition, % at 4.98 µM. 7% of 680 active;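 active = mean inhibition above a 50% cutoff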;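 also: counterscreen of TLR9-MyD88 hits on CMV-driven BLA in CHO-K1 cells; 0% = DMSO alone and 100% = clavulanate blocking BLA; higher means less blue over green ratio so more BLA blockade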
TLR9 CHO cytotox: counter-screen for TLR9-MyD88 inhibitors: cytotoxicity in CHO cells; shares compounds with TLR9-MyD88 inh; luminescence; inhibition, % at 4.98 µM; 39% of 680 active; in the data active = inhibition above about 11%
U2OS cAMP counter: counter-screen for MC4R antagonists: nonselective cAMP signaling inhibitors; shares compounds with MC4R antagonist; 26% of 1,600 active; parental U2OS, forskolin cAMP, LANCE TR-FRET; inhibition, % at 6.5 µM;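 active = mean inhibition over triplicates above the low-control well mean plus 3 SD, set per campaign, cut at about 13% in these data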;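 also: signal is single emission at 671 nm which falls as cellular cAMP rises; 0% = forskolin-stimulated wells and 100% = buffer without forskolin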
MC4R antag conf: human MC4R cAMP antagonism confirmation; 27% of 1,600 active; MC4R-expressing cells, MTII-stimulated cAMP, TR-FRET; inhibition, % at 6.5 µM; shares compounds with MC4R antagonist; in the data active = inhibition above about 29%;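 also: 0% = agonist stimulated wells alone and 100% = agonist stimulated wells plus saturating reference antagonist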
MC4R barr conf: human MC4R beta-arrestin agonism confirmation. U2OS MC4R beta-arrestin recruitment, luminescence; scaled DMSO 0%, Melanotan II 100%. shares compounds with MC4R ag barr. AID 602192. 31% of 2,400 active. activation, % at 8.9 µM;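 active = mean activation across replicates above the hit cutoff set in the earlier primary screen, cut at about 8% in these data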
MOR DOR agonist: OPRM1-OPRD1 heterodimer agonism counter-screen; U2OS PathHunter beta-arrestin, beta-gal luminescence; percent of deltorphin B response, DMSO zero; activation, % at 9.2 µM; AID 602194; shares compounds with MC4R ag barr; 5.8% of 2,400 active;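 active = mean activation across replicates exceeds the hit threshold derived in the earlier primary screen, cut at about 18% in these data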;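 also: 100% = deltorphin B at 0.9 µM final and 0% = DMSO alone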
NOD2-RIPK2 conf: NOD2-RIPK2 interaction inhibition confirmed | shares compounds with NOD2 RIPK2 PPI | AID 624370 | 70% of 1,200 active | CHO cells, NOD2-RIPK2 BLA complementation, CCF4 FRET | inhibition, % at 4.98 µM;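 active = mean inhibition across replicates above a set limit taken from the earlier primary screen, cut at about 21% in these data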;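 also: 0% = DMSO-only wells and the high end = clavulanate BLA-blocked wells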
BLA counter-2: NOD2-RIPK2 counterscreen BLA reporter activity; shares compounds with NOD2 RIPK2 PPI; CHO BLA reporter, CCF4 FRET ratio; inhibition, % at 4.98 µM; 57% of 1,200 active;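 active = mean inhibition above the low-control mean inhibition plus three low-control SD, cut at about 11% in these data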;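 also: 0% = DMSO only wells and 100% = clavulanate high control wells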
* = called active by the depositor. Most compounds without a hit are left out; they make up all but 1.8% or so of the library.

O=c1oc2ccccc2c(N2CCCC2)c1CN1CCCC1 was read as MC4R ag barr 2, MC4R antagonist -7, TLR9-MyD88 inh -2, TLR4 MyD88 comp -2 and NOD2 RIPK2 PPI 3.
`Cc1ccc(NC(=O)CN(C)C(=O)c2cccc(S(=O)(=O)N3CCc4ccccc4C3)c2)cc1` gave MC4R ag barr -1, MC4R antagonist 5, TLR9-MyD88 inh 6 and NOD2 RIPK2 PPI -5.
Screening COC(=O)c1scc2c(=O)cc(C(F)(F)F)[nH]c12 returned MC4R ag barr 0, MC4R antagonist 3, TLR9-MyD88 inh 63*, NOD2 RIPK2 PPI 72*, TLR9-MyD88 conf 50*, BLA counter-1 55*, TLR9 CHO cytotox -2, NOD2-RIPK2 conf 74* and BLA counter-2 78*.
Cc1ccc2nc(-c3ccccc3)c(Cc3ccsc3)n2c1 was read as NOD2 RIPK2 PPI -15.
COc1ccc(-c2cc3ccc(O)cc3oc2=O)cc1OC was read as MC4R ag barr -1, MC4R antagonist -6, TLR9-MyD88 inh 40*, NOD2 RIPK2 PPI 52*, TLR9-MyD88 conf 28*, BLA counter-1 36, TLR9 CHO cytotox 2, NOD2-RIPK2 conf 56* and BLA counter-2 60*.
For Cc1ccc(C2=CC(c3ccc(C)cc3)n3ncnc3N2)cc1 (centres undefined) the results were MC4R ag barr 1, MC4R antagonist 0, TLR9-MyD88 inh 26*, NOD2 RIPK2 PPI 46*, TLR9-MyD88 conf 15, BLA counter-1 18, TLR9 CHO cytotox -5, NOD2-RIPK2 conf 33* and BLA counter-2 35*.
`O=c1c2c([N+](=O)[O-])cc([N+](=O)[O-])cc2sn1Cc1ccccc1` gave MC4R ag barr -2, MC4R antagonist 10, TLR9-MyD88 inh 32*, NOD2 RIPK2 PPI 26*, TLR9-MyD88 conf 20, BLA counter-1 5, TLR9 CHO cytotox 95*, NOD2-RIPK2 conf 12 and BLA counter-2 9.
For CCOC(=O)CSc1nc2ccccc2c(=O)n1-c1ccc(C(=O)NCCOC)cc1 the results were MC4R ag barr 3, MC4R antagonist 0, TLR9-MyD88 inh -4, TLR4 MyD88 comp -4 and NOD2 RIPK2 PPI 4.
`Cc1ccc(C(=O)Nc2c(C)cc(C)c3cccnc23)cc1` gave MC4R ag barr -2, MC4R antagonist 4, TLR9-MyD88 inh 5 and NOD2 RIPK2 PPI 1.
`CCN(CC(=O)NCc1ccc(F)cc1)CC(=O)NC1CCCC1` gave MC4R ag barr 1, MC4R antagonist 11, TLR9-MyD88 inh 1 and NOD2 RIPK2 PPI -3.
For COc1cc(N2C(=O)C=CC2=O)ccc1N1C(=O)C=CC1=O the results were MC4R ag barr -4, MC4R antagonist 103*, TLR9-MyD88 inh 39*, NOD2 RIPK2 PPI 26*, TLR9-MyD88 conf 64*, BLA counter-1 44, TLR9 CHO cytotox 101*, U2OS cAMP counter 62* and MC4R antag conf 79*.
For Cc1sc2ncnc(Nc3ccc(O)cc3)c2c1C the results were MC4R ag barr -3, MC4R antagonist -12, TLR9-MyD88 inh -3 and NOD2 RIPK2 PPI -5.
`COC(=O)CNC(=O)CN1C(=O)N(c2cccc(Cl)c2)C(N(O)C(=O)Nc2cccc(Cl)c2)C1(C)C` (centres undefined) gave MC4R ag barr -1, MC4R antagonist 5, TLR9-MyD88 inh 32*, TLR4 MyD88 comp 7, NOD2 RIPK2 PPI 26*, TLR9-MyD88 conf 8, BLA counter-1 8, TLR9 CHO cytotox 2, NOD2-RIPK2 conf 14 and BLA counter-2 23*.
O=[N+]([O-])c1ccc(N/N=C/C=C/c2ccco2)cc1 was read as MC4R ag barr -2, MC4R antagonist 7, TLR9-MyD88 inh 40*, NOD2 RIPK2 PPI 55*, TLR9-MyD88 conf 37*, BLA counter-1 39, TLR9 CHO cytotox -3, NOD2-RIPK2 conf 63* and BLA counter-2 68*.
COc1cccc(CNC(=O)Cc2ccc(S(=O)(=O)N3CCOCC3)s2)c1 was read as MC4R ag barr 1, MC4R antagonist 4, TLR9-MyD88 inh 4 and NOD2 RIPK2 PPI -4.
For O=C1N/C(=C/c2cccn2-c2ccc(F)cc2)C(=O)N1Cc1ccccc1 the results were MC4R ag barr 10*, MC4R antagonist -12, TLR9-MyD88 inh 61*, TLR4 MyD88 comp 10, NOD2 RIPK2 PPI 75*, TLR9-MyD88 conf 51*, BLA counter-1 52*, TLR9 CHO cytotox 10, MC4R barr conf 3, MOR DOR agonist 4, NOD2-RIPK2 conf 85* and BLA counter-2 89*.
Screening CCC1CCCCN1S(=O)(=O)c1ccc(NC(=O)c2nc(S(C)(=O)=O)ncc2Cl)cc1 (centres undefined) returned MC4R ag barr -4, MC4R antagonist 83*, TLR9-MyD88 inh 53*, NOD2 RIPK2 PPI 96*, TLR9-MyD88 conf 47*, BLA counter-1 31, TLR9 CHO cytotox 98*, U2OS cAMP counter 11, MC4R antag conf 66*, NOD2-RIPK2 conf 94* and BLA counter-2 48*.
Screening Cc1c(Br)cnn1C(C)C(=O)N1CCN(c2ccc(F)cc2)CC1 (centres undefined) returned MC4R ag barr 3, MC4R antagonist 10, TLR9-MyD88 inh -9 and NOD2 RIPK2 PPI 4.

Bioassay records deposited in PubChem by The Scripps Research Institute Molecular Screening Center.
